In brackets after ≈: the same amount, converted by molar mass.
How the values were obtained:
[1] = target: Transient receptor potential cation channel subfamily A member 1 (Homo sapiens, UniProt O75762); experiment: Agonist activity at human TRPA1 expressed in HEK cells assessed as increase in menthol-induced intracellular calcium level incubated for 2 hrs by FLIPR assay; type: cell-based
Method in brief: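 HEK cells stably expressing hTRPA1, plated at 20,000/well 24 h ahead, loaded with calcium-6 dye plus 2.5 mM probenecid for 2 h at 37 °C. First FLIPR addition: 11-point 1:3 concentration series, read for 5 min, scaled to (−)menthol 1 mM final (100% control); pEC50 fitted. Final DMSO 0.5%; run at 37 °C.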

[2] = target: Transient receptor potential cation channel subfamily V member 4 (Homo sapiens, UniProt Q9HBA0); experiment: Agonist activity at human TRPV4 expressed in HEK cells assessed as increase in GSK1016790A-induced intracellular calcium level measured after 1 hr by FLIPR assay; type: cell-based
Transient receptor potential cation channel subfamily V member 4, sequence (Q9HBA0 whole entry): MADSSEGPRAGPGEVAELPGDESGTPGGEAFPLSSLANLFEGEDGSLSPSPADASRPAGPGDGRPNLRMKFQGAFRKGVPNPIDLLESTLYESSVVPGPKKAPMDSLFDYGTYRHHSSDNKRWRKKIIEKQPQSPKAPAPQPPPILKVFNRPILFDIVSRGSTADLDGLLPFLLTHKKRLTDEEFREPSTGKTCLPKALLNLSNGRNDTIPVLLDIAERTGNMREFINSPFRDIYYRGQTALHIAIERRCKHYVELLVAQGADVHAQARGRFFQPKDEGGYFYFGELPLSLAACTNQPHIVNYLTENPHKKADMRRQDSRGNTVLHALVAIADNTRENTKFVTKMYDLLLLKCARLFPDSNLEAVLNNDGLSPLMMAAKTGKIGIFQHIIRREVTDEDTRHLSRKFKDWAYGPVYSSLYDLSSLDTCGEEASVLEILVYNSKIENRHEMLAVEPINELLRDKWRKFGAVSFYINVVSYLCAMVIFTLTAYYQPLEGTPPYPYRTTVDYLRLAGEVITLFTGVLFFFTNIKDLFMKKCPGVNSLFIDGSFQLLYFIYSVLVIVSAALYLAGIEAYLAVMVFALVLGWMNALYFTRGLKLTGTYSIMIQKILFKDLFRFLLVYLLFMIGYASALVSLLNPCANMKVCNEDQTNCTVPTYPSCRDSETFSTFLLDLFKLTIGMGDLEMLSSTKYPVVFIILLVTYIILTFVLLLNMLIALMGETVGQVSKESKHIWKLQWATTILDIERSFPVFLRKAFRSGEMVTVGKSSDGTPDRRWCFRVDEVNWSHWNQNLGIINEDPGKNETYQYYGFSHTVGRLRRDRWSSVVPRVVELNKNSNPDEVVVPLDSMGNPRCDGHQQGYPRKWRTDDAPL

[3] = target: Transient receptor potential cation channel subfamily V member 1 (Homo sapiens, UniProt Q8NER1); experiment: Agonist activity at human TRPV1 expressed in CHO cells assessed as increase in capsaicin-induced intracellular calcium level measured after 1 hr by FLIPR assay; type: cell-based
Transient receptor potential cation channel subfamily V member 1, sequence (Q8NER1 whole entry): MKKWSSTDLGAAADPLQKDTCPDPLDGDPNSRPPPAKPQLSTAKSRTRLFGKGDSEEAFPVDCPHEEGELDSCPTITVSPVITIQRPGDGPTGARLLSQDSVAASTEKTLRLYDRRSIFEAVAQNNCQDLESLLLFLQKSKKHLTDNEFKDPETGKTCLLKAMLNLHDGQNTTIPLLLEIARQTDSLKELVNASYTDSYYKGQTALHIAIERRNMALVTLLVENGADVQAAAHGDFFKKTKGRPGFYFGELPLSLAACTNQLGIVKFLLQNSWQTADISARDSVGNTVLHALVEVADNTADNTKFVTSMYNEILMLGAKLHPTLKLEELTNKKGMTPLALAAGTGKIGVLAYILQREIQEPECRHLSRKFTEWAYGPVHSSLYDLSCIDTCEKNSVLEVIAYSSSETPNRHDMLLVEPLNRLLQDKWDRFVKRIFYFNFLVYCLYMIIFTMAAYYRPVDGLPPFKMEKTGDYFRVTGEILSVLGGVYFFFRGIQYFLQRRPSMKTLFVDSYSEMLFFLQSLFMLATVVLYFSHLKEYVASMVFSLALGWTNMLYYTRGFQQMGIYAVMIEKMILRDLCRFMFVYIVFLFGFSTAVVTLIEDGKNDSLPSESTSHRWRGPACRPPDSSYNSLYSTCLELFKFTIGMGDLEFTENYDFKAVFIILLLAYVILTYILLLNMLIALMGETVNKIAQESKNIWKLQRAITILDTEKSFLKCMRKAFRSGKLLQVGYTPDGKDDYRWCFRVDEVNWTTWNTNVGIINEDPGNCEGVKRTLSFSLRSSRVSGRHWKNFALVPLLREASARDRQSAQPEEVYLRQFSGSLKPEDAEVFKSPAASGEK
Method in brief: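 CHO cells stably expressing hTRPV1, plated at 10,000/well 24 h before the assay. Loaded with calcium-6 dye plus 2.5 mM probenecid for 1 h at 37 °C and 1 h at rt. FLIPR dual-addition protocol; agonist potency derived as pEC50.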

[4] = Efflux ratio of apparent permeability across basolateral to apical over apical to basolateral membrane in human Caco-2 cells incubated for 30 mins by LC-MS/MS analysis; type: ADME, cell-based
[5] = Intrinsic clearance in mouse liver microsomes assessed per mg protein incubated up to 30 mins in presence of NADPH by LC-MS/MS analysis; type: ADME, Microsome
[6] = Solubility of the compound in phospahte-buffered saline buffer at pH 7.4 incubated for 2 hrs by HPLC/UV analysis; type: physicochemical; conditions: phosphate-buffered saline
[7] = Protein binding in mouse plasma assessed as unbound fraction measured after 5 hrs by equilibrium dialysis based HPLC/UPLC-MS/MS analysis; type: ADME, cell-free
[8] = Drug concentration in C57BL6 mouse plasma at 1 mg/kg, po administered as single dose measured after 6 to 48 hrs by LC-MS/MS analysis; type: ADME, organism-based; conditions: in vivo, time 6-48 hrs
Method in brief: (§1)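 Single oral dose of 1, 3 or 100 mg/kg in mouse. Plasma (ng/mL) and colon and ileum (ng/g) exposure sampled at 6, 24 and 48 h, and at 72 h for the top dose; mean values reported.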

[9] = Drug concentration in C57BL6 mouse colon at 1 mg/kg, po administered as single dose measured after 6 hrs by LC-MS/MS analysis; type: ADME, organism-based; conditions: read-out: Ct; method in brief: as §1
[10] = Drug concentration in C57BL6 mouse ileum at 1 mg/kg, po administered as single dose measured after 6 to 48 hrs by LC-MS/MS analysis; type: ADME, organism-based; conditions: in vivo, time 6-48 hrs; method in brief: as §1
[11] = Drug concentration in C57BL6 mouse plasma at 3 mg/kg, po administered as single dose measured after 6 to 48 hrs by LC-MS/MS analysis; type: ADME, organism-based; conditions: in vivo, time 6-48 hrs; method in brief: as §1
[12] = Drug concentration in C57BL6 mouse colon at 3 mg/kg, po administered as single dose measured after 24 to 48 hrs by LC-MS/MS analysis; type: ADME, organism-based; conditions: in vivo, time 24-48 hrs; method in brief: as §1
[13] = Drug concentration in C57BL6 mouse ileum at 3 mg/kg, po administered as single dose measured after 6 to 48 hrs by LC-MS/MS analysis; type: ADME, organism-based; conditions: in vivo, time 6-48 hrs; method in brief: as §1
[14] = Drug concentration in C57BL6 mouse plasma at 100 mg/kg, po administered as single dose measured after 6 hrs by LC-MS/MS analysis; type: ADME, organism-based; method in brief: as §1
[15] = Drug concentration in C57BL6 mouse colon at 100 mg/kg, po administered as single dose measured after 48 hrs by LC-MS/MS analysis; type: ADME, organism-based; conditions: read-out: Ct; method in brief: as §1
[16] = Drug concentration in C57BL6 mouse colon at 100 mg/kg, po administered as single dose measured after 72 hrs by LC-MS/MS analysis; type: ADME, organism-based; method in brief: as §1
[17] = Drug concentration in C57BL6 mouse ileum at 100 mg/kg, po administered as single dose measured after 6 hrs by LC-MS/MS analysis; type: ADME, organism-based; conditions: read-out: Ct; method in brief: as §1
[18] = tested on: Mus musculus; experiment: Gastroprokinetic activity in CD-1 mouse assessed as stimulation of gastrointestinal motility by measuring fecal number at 10 mg/kg, po measured after 2 hrs (reference value: 5.3 +/-0.7); type: functional
[19] = tested on: Mus musculus; experiment: Gastroprokinetic activity in CD-1 mouse assessed as stimulation of gastrointestinal motility by measuring fecal number at 100 mg/kg, po measured after 2 hrs (reference value: 5.3 +/-0.7); type: functional
[20] = tested on: Mus musculus; experiment: Gastroprokinetic activity in CD-1 mouse assessed as stimulation of gastrointestinal motility by measuring fecal number at 100 mg/kg, po measured after 6 hrs (reference value: 20.1 +/-1.4); type: functional
[21] = tested on: Mus musculus; experiment: Gastroprokinetic activity in CD-1 mouse assessed as stimulation of gastrointestinal motility by measuring total fecal weight at 1 mg/kg, po measured after 3 hrs (reference value: 0.21 +/-0.03 g); type: functional
[22] = tested on: Mus musculus; experiment: Gastroprokinetic activity in CD-1 mouse assessed as stimulation of gastrointestinal motility by measuring total fecal weight at 1 mg/kg, po measured after 6 hrs (reference value: 0.43 +/-0.05 g); type: functional
[23] = tested on: Mus musculus; experiment: Gastroprokinetic activity in CD-1 mouse assessed as stimulation of gastrointestinal motility by measuring total fecal weight at 10 mg/kg, po measured after 1 hrs (reference value: 0.08 +/-0.02 g); type: functional
[24] = tested on: Mus musculus; experiment: Gastroprokinetic activity in CD-1 mouse assessed as stimulation of gastrointestinal motility by measuring total fecal weight at 100 mg/kg, po measured after 1 hrs (reference value: 0.08 +/-0.02 g); type: functional
[25] = tested on: Mus musculus; experiment: Gastroprokinetic activity in CD-1 mouse assessed as stimulation of gastrointestinal motility by measuring total fecal weight at 100 mg/kg, po measured after 2 hrs (reference value: 0.13 +/-0.02 g); type: functional
[26] = Effect on locomotor activity in CD-1 mouse at 1 to 100 mg/kg, po measured up to 6 hrs; type: organism-based; conditions: in vivo, dose 1-100 mg/kg
[27] = target: Transient receptor potential cation channel subfamily M member 4 (Homo sapiens, UniProt Q8TD43); experiment: Agonist activity at human TRPM4 expressed in CHO cells assessed as change in membrane potential by FLIPR assay
Transient receptor potential cation channel subfamily M member 4, sequence (Q8TD43 whole entry): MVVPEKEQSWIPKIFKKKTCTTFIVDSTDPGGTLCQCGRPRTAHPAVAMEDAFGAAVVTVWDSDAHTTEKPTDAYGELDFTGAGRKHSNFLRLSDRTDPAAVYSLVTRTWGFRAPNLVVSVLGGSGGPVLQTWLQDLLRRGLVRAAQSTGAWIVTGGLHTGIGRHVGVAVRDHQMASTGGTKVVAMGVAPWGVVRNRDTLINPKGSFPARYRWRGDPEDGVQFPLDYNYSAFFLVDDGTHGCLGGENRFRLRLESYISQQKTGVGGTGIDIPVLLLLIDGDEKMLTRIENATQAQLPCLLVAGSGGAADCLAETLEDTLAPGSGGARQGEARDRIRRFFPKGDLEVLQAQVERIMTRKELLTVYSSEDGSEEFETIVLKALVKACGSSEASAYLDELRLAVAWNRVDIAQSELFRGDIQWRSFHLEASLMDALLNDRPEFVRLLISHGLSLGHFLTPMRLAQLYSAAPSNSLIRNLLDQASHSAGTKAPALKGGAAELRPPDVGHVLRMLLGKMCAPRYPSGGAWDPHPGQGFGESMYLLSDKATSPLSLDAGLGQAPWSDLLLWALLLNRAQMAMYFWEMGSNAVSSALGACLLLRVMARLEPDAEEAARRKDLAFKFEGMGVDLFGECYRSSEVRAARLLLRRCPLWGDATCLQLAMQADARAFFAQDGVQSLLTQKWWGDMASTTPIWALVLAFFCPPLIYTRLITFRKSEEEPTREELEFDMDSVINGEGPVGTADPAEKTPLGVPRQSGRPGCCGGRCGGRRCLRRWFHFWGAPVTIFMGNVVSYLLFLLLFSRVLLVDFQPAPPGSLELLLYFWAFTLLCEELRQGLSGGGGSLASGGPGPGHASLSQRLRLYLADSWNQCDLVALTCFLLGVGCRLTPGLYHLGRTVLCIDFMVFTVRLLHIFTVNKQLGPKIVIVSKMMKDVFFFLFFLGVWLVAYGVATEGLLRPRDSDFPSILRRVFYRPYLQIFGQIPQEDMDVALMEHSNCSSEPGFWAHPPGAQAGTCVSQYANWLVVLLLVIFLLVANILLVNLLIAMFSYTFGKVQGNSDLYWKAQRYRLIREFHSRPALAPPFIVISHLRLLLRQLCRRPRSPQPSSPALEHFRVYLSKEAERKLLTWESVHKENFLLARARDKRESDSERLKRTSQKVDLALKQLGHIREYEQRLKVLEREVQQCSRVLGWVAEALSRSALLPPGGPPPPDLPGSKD

[28] = tested on: Mus musculus; experiment: Gastroprokinetic activity in CD-1 mouse assessed as stimulation of gastrointestinal motility by measuring total fecal weight at 100 mg/kg, po measured after 6 hrs (reference value: 0.43 +/-0.05 g)
[29] = Half life in CD-1 mouse at 1 mg/kg, iv measured up to 24 hrs; type: ADME, organism-based; conditions: in vivo
[30] = AUClast in CD-1 mouse at 10 mg/kg, po measured up to 24 hrs; type: ADME, organism-based; set-up: route oral, dose 10 mg/kg, time <=24; conditions: in vivo
[31] = Oral bioavailability in CD-1 mouse at 10 mg/kg measured up to 24 hrs; type: ADME, organism-based; conditions: in vivo
[32] = Protein binding in rat plasma assessed as unbound fraction measured after 5 hrs by equilibrium dialysis based HPLC/UPLC-MS/MS analysis; type: ADME, cell-free

Transient receptor potential cation channel subfamily A member 1, sequence (O75762 whole entry): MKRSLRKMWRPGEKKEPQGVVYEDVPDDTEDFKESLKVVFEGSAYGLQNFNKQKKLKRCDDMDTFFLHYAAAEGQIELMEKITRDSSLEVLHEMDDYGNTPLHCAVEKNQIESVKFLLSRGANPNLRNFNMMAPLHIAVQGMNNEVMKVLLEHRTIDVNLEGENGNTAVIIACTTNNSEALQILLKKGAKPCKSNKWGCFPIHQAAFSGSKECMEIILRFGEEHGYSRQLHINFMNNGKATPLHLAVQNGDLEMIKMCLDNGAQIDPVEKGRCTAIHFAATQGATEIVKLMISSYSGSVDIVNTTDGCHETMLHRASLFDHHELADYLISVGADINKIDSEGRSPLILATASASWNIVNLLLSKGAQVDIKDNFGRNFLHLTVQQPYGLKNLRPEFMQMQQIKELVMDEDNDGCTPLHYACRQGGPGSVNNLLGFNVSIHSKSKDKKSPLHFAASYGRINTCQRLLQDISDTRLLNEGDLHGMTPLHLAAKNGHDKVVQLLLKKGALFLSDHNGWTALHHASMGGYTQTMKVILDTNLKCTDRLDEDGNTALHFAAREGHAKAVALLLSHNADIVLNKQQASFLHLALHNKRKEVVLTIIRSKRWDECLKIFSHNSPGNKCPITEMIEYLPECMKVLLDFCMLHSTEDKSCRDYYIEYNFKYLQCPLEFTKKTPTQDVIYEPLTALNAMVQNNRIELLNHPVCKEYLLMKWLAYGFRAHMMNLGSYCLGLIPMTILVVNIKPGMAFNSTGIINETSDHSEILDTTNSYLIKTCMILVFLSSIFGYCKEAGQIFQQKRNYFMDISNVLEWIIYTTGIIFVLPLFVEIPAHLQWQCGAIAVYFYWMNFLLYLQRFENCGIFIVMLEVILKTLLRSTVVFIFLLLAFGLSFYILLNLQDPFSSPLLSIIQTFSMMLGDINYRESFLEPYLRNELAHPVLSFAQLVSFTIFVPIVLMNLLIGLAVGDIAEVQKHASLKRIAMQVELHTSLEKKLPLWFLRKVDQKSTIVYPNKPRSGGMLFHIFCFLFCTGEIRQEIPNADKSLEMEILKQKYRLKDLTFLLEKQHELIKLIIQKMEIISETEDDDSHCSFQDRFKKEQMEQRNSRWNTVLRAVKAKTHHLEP

Compound `Clc1cnc(CNc2cc3sncc3cc2Cl)s1` has an EC50 [1] of 3.16 µM, an EC50 [2] of over 15.8 µM and an EC50 [3] of over 15.8 µM. It also gave an efflux ratio at 0.5 h [4] of 1.6, a microsomal CLint [5] of 520 µL/min/mg and a solubility at 2 h [6] of 30 µM (≈ 9.49 µg/mL). For the same compound, the fraction unbound at 5 h [7] was under 0.01, the Cp [8] was under 20 ng/mL and the concentration at 6 h [9] was 63.8 ng/g. It also gave a Ct [10] of under 20 ng/mL, a Cp [11] of under 20 ng/mL and a Ct [12] of under 20 ng/mL. It also gave a Ct [13] of under 20 ng/mL, a concentration at 6 h [14] of 22.6 ng/mL and a concentration at 48 h [15] of 58 ng/g. It also gave a concentration at 72 h [16] of under 20 ng/mL, a concentration at 6 h [17] of 7380 ng/g and an Activity [18] of 7.3. For the same compound, the Activity [19] was 10.2, the Activity [20] was 16.3 and the Activity [21] was 0.23 g. It also gave an Activity [22] of 0.45 g, an Activity [23] of 0.08 g and an Activity [24] of 0.12 g. The Activity [25] was 0.31 g, the Activity [26] was “Non-Toxic” and the EC50 [27] was 3.16 µM. It also gave an Activity [28] of 0.49 g.
In the case of `Clc1cnc(CNc2ccc3cnsc3c2)s1`, the EC50 [1] is reported as 6.31 µM, the EC50 [2] is reported as over 15.8 µM and the EC50 [3] is reported as over 15.8 µM. The efflux ratio at 0.5 h [4] was 1.08, the microsomal CLint [5] was 164 µL/min/mg and the solubility at 2 h [6] was 511 µM (≈ 144 µg/mL). For the same compound, the fraction unbound at 5 h [7] was under 0.01, the half-life [29] was 48.6 min and the AUC(0-t) at 24 h [30] was 94.3 ng·h/mL. The bioavailability [31] was 1.54% and the EC50 [27] was over 63.1 µM.
Work on `Clc1cnc(CNc2ccc3sncc3c2)s1` yielded an EC50 [1] of 3.16 µM, an EC50 [2] of over 15.8 µM and an EC50 [3] of over 15.8 µM. For the same compound, the efflux ratio at 0.5 h [4] was 0.97, the microsomal CLint [5] was 462 µL/min/mg and the solubility at 2 h [6] was 50 µM (≈ 14.1 µg/mL). It also gave a fraction unbound at 5 h [32] of under 0.01 and an EC50 [27] of over 63.1 µM.

Source: ChEMBL document CHEMBL4823260, “From High-Throughput Screening to Target Validation: Benzo[d]isothiazoles as Potent and Selective Agonists of Human Transient Receptor Potential Cation Channel Subfamily M Member 5 Possessing In Vivo Gastrointestinal Prokinetic Activity in Rodents” (J Med Chem, 2021)
